The results in this text go back to ChEMBL document CHEMBL3228006, “Orally active esters of cephalosporin antibiotics. 3. Synthesis and biological properties of aminoacyloxymethyl esters of 7-[D(-)-mandelamido]-3-[[(1-methyl-1H-tetrazol-5-yl)thio]methyl]-3-cephem-4-carboxylic acid” (J Med Chem, 1979).

Broadly, the ED50 is the dose that gives a 50% effect, or the effect in half of the subjects.

Structures are written as SMILES.

One data set has as its system Streptococcus pyogenes. As to the kind of experiment: Antibacterial activity against Streptococcus pyogenes C203 infected in po dosed Swiss mouse assessed as protection against bacterial infection administered 1 to 5 hrs after bacterial infection. It is filed as functional. In a few lines:
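Swiss white mice (13-15 g), groups of eight, infected ip with broth suspension of S. pyogenes C203 lethal to 100% of untreated mice in 24-48 h. Five groups per test received graduated oral doses at 1 and 5 h post-challenge. ED50 by Reed and Muench method from survivors at 7 days.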

The nature of data set [1]: Chemical stability of the compound in phosphate buffer at pH 2.5 assessed as hydrolysis up to 60 mins by paper electrophoresis analysis. The format is physicochemical. Conditions: pH 2.5, 1 h. In a few lines: (§1)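 Ester dissolved in buffer (pH 2.5, 4.5 or 6.0) at 37 °C; samples taken at 0, 20, 40, 60 min and run on paper electrophoresis strips at 400 V in 0.1 M pyridine-acetate buffer for 2 h, steamed, dried, spots seen under UV. Extent of hydrolysis estimated approximately by comparing visual UV zone intensity of ester versus parent acid.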

The nature of data set [2]: Chemical stability of the compound in phosphate buffer at pH 4.5 assessed as hydrolysis up to 60 mins by paper electrophoresis analysis. The settings on record: pH 4.5, 1 h. The format is physicochemical. In a few lines: as §1
Data set [3] is described as follows: Chemical stability of the compound in phosphate buffer at pH 6 assessed as hydrolysis after 20 mins by paper electrophoresis analysis. It is filed as physicochemical. Conditions: for Stability: buffer, pH 6, 20 min; for degraded at 20 min: phosphate buffer, pH 6, read-out: Drug degradation. The gist of the method:
as §1

A short description of data set [4]: Drug metabolism in mouse assessed as cefamandole level in urine using Micrococcus luteus ATCC 9341 as detecting organism at 17 mg/kg, po by disk-plate microbiology assay. It is filed as ADME, organism-based. Details: dose 17 mg/kg, route oral. The settings on record: in vivo. In a few lines:
(§2)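 Mice dosed orally at 17 mg/kg; cefamandole activity in blood or urine measured by disk-plate microbiological assay with Micrococcus luteus ATCC 9341 as detecting organism.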

Another data set deals with Blood. As to the kind of experiment: Drug metabolism in mouse assessed as cefamandole level in blood using Micrococcus luteus ATCC 9341 as detecting organism at 17 mg/kg, po by disk-plate microbiology assay. The format is ADME, organism-based. On the set-up: dose 17 mg/kg, route oral. Conditions: in vivo. In a few lines: as §2
The nature of data set [5]: Drug metabolism in mouse assessed as cefamandole level in small intestine using Micrococcus luteus ATCC 9341 as detecting organism at 17 mg/kg, po by disk-plate microbiology assay. Conditions: in vivo. Details: dose 17 mg/kg, route oral. The format is ADME, organism-based.

For `Cn1nnnc1SCC1=C(C(=O)[O-])N2C(=O)[C@@H](NC(=O)[C@H](O)c3ccccc3)[C@H]2SC1.[Li+]`, the median effective dose (ED50) in the data set with Streptococcus pyogenes turned out to be 12 mg/kg.
On to `CC[C@H](C)[C@H](N)C(=O)OCOC(=O)C1=C(CSc2nnnn2C)CS[C@@H]2[C@H](NC(=O)[C@H](O)c3ccccc3)C(=O)N12.Cl`, for which the Stability entry is reported as “Stable” in data set [1], “Unstable” in data set [2] and “Unstable” in data set [3]. The median effective dose (ED50) with Streptococcus pyogenes amounted to 8.6 mg/kg.
Take `CC(C)C[C@H](N)C(=O)OCOC(=O)C1=C(CSc2nnnn2C)CS[C@@H]2[C@H](NC(=O)[C@H](O)c3ccccc3)C(=O)N12.Cl`: the Stability entry in data set [1] is listed as “Stable”; in data set [2], “Unstable”; in data set [3], “Unstable”. Besides, the median effective dose (ED50) in the data set on Streptococcus pyogenes amounted to 10.4 mg/kg.
Consider `COC(=O)[C@H](N)CC(=O)OCOC(=O)C1=C(CSc2nnnn2C)CS[C@@H]2[C@H](NC(=O)[C@H](O)c3ccccc3)C(=O)N12.Cl`, for which the figures for the Stability result in data set [1] and in data set [2] were “Stable” and “Unstable”, respectively. For the same compound, the Drug metabolism entry in data set [4] was “metabolite_notdetected”; with Blood, “metabolite_notdetected”; in data set [5], “metabolite_detected”. In addition, the ED50 with Streptococcus pyogenes came to 25.2 mg/kg. Further, the degraded at 20 min in data set [3] turned out to be 20%.
With `Cl.Cn1nnnc1SCC1=C(C(=O)OCOC(=O)[C@@H](N)Cc2ccccc2)N2C(=O)[C@@H](NC(=O)[C@H](O)c3ccccc3)[C@H]2SC1`, the Stability result was “Stable” in data set [1] and “Unstable” in data set [2]. In addition, the ED50 in the data set with Streptococcus pyogenes was determined as 15.3 mg/kg. Also, the degraded at 20 min in data set [3] was 50%.
On to `Cl.Cn1nnnc1SCC1=C(C(=O)OCOC(=O)CN)N2C(=O)[C@@H](NC(=O)[C@H](O)c3ccccc3)[C@H]2SC1`, for which the Stability result in data set [1] is on record as “Stable”; in data set [2] it was “Unstable”; in data set [3], “Unstable”. For the same compound, the Drug metabolism result in data set [4] is given as “metabolite_notdetected”; in the data set with Blood, “metabolite_notdetected”; in data set [5], “metabolite_detected”. In the data set with Streptococcus pyogenes, the ED50 turned out to be 20.4 mg/kg.
On to `CC(C)[C@H](N)C(=O)OCOC(=O)C1=C(CSc2nnnn2C)CS[C@@H]2[C@H](NC(=O)[C@H](O)c3ccccc3)C(=O)N12.Cl`, for which the Stability entry in data set [1] is “Stable”; in data set [2] it was “Unstable”; in data set [3], “Unstable”. In addition, the Drug metabolism entry is reported as “metabolite_notdetected” in data set [4], “metabolite_notdetected” with Blood and “metabolite_detected” in data set [5]. Moreover, the ED50 in the data set with Streptococcus pyogenes was found to be 14.3 mg/kg.
